Laboratory results: ChEMBL document CHEMBL2074476, “Contribution of organic anion transporting polypeptide OATP-C to hepatic elimination of the opioid pentapeptide analogue [D-Ala2, D-Leu5]-enkephalin” (J Pharm Pharmacol, 2003)
Where a SMILES comes first, the peptide text is derived from it. [ ]: non-standard residue; d: D form.

Tests used:
[1] = molecular target: T1, Solute carrier organic anion transporter family member 1B1 (OATP1B1) (Homo sapiens, UniProt Q9Y6L6); test: TP_TRANSPORTER: inhibition of E1S uptake (E1S: 0.004 uM, des-tyrosine DADLE: 1000 uM) in Xenopus laevis oocytes; assay type: functional, cell-based, Oocyte; design: scale not given: the % may be the effect or the level left; details: probe E1S (0.004 uM), read-out: Activity
T1 sequence (Q9Y6L6 whole entry): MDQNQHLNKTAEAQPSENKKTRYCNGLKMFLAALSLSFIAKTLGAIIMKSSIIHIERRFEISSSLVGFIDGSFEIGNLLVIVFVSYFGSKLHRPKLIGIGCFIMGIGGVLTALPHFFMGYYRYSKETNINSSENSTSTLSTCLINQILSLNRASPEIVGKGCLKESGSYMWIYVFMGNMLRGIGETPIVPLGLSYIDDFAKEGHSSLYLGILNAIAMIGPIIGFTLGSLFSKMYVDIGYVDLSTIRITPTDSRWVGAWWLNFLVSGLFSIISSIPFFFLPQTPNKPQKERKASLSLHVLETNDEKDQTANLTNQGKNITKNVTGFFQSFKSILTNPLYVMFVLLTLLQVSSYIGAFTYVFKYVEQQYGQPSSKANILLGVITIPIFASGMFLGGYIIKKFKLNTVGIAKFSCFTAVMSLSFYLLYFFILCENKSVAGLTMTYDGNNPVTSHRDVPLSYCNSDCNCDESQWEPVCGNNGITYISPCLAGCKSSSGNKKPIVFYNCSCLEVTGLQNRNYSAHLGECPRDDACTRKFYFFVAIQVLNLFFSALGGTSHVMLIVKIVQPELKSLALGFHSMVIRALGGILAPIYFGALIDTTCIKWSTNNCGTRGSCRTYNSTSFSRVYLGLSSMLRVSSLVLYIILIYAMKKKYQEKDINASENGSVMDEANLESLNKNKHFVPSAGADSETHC
How it was run: (§1)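 Oocytes injected with OATP-C cRNA (25 ng), cultured 3 days in modified Barth's solution, then incubated 30 min at 25 °C in medium 1 (pH 7.4) with [3H]estrone-3-sulfate (4 nM) plus or minus inhibitor. OATP-C-specific uptake = total minus water-injected oocyte uptake, expressed as percent of control; mean ± s.e.m., n = 5–10.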

[2] = molecular target: T2, Solute carrier organic anion transporter family member 1B1 (Homo sapiens, UniProt Q9Y6L6); test: TP_TRANSPORTER: uptake of [D-Pen2,D-Pen5]-enkephalin at a concentration of 0.02 u M in Xenopus laevis oocytes; assay type: functional, cell-based; details: oocyte, 0.02 µM
T2 sequence (Q9Y6L6 whole entry): T1 sequence (Q9Y6L6 whole entry)
How it was run: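 OATP-C cRNA- or water-injected oocytes incubated 60 min at 25 °C in medium 1 (pH 7.4) with [3H]DPDPE (20 nM). Washed with ice-cold buffer, solubilized in 5% SDS, radioactivity counted. Uptake given as cell-to-medium ratio (uptake amount divided by medium concentration); mean ± s.e.m., n = 5–10.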

[3] = molecular target: T1, Solute carrier organic anion transporter family member 1B1 (OATP1B1); test: TP_TRANSPORTER: inhibition of E1S uptake (E1S: 0.004 uM, Ala5: 5000 uM) in Xenopus laevis oocytes; assay type: functional, cell-based, Oocyte; design: scale not given: the % may be the effect or the level left; details: probe E1S (0.004 uM), read-out: Activity; how it was run: as §1
[4] = molecular target: T2, Solute carrier organic anion transporter family member 1B1; test: TP_TRANSPORTER: inhibition of E1S uptake (E1S: 0.004 uM, Ala4: 5000 uM) in Xenopus laevis oocytes; assay type: functional, cell-based; details: oocyte; how it was run: as §1
[5] = molecular target: T2, Solute carrier organic anion transporter family member 1B1; test: TP_TRANSPORTER: inhibition of E1S uptake (E1S: 0.004 uM, Gly4: 5000 uM) in Xenopus laevis oocytes; assay type: functional, cell-based; details: oocyte; how it was run: as §1
[6] = molecular target: T1, Solute carrier organic anion transporter family member 1B1 (OATP1B1); test: TP_TRANSPORTER: inhibition of E1S uptake (E1S: 0.004 uM, YGG: 1000 uM) in Xenopus laevis oocytes; assay type: functional, cell-based, Oocyte; design: scale not given: the % may be the effect or the level left; details: probe E1S (0.004 uM), read-out: Activity; how it was run: as §1
[7] = molecular target: T2, Solute carrier organic anion transporter family member 1B1; test: TP_TRANSPORTER: inhibition of E1S uptake (E1S: 0.004 uM, YdAG: 1000 uM) in Xenopus laevis oocytes; assay type: functional, cell-based; details: oocyte; how it was run: as §1
[8] = molecular target: T2, Solute carrier organic anion transporter family member 1B1; test: TP_TRANSPORTER: inhibition of E1S uptake (E1S: 0.004 uM, PAH: 500 uM) in Xenopus laevis oocytes; assay type: functional, cell-based; details: oocyte; how it was run: as §1
[9] = molecular target: T2, Solute carrier organic anion transporter family member 1B1; test: TP_TRANSPORTER: inhibition of E1S uptake (E1S: 0.004 uM, Carnitine: 50 uM) in Xenopus laevis oocytes; assay type: functional, cell-based; details: oocyte; how it was run: as §1
[10] = molecular target: T1, Solute carrier organic anion transporter family member 1B1 (OATP1B1); test: TP_TRANSPORTER: inhibition of E1S uptake (E1S: 0.004 uM, DADLE: 1000 uM) in Xenopus laevis oocytes; assay type: functional, cell-based, Oocyte; design: scale not given: the % may be the effect or the level left; details: probe E1S (0.004 uM), read-out: Activity; how it was run: as §1
[11] = molecular target: T1, Solute carrier organic anion transporter family member 1B1 (OATP1B1); test: in vitro; details: xenopus laevis, Xenopus laevis oocytes, probe E1S (0.004 uM)
[12] = molecular target: T1, Solute carrier organic anion transporter family member 1B1 (OATP1B1); test: TP_TRANSPORTER: inhibition of DPDPE uptake (DPDPE: 0.02 uM) in Xenopus laevis oocytes; assay type: functional, cell-based, Oocyte; design: scale not given: the % may be the effect or the level left; details: probe DPDPE (0.02 uM)
[13] = molecular target: T1, Solute carrier organic anion transporter family member 1B1 (OATP1B1); test: TP_TRANSPORTER: inhibition of E1S uptake (E1S: 0.004 uM, Quinidine: 500 uM) in Xenopus laevis oocytes; assay type: functional, cell-based, Oocyte; design: scale not given: the % may be the effect or the level left; details: probe E1S (0.004 uM), read-out: Activity; how it was run: as §1
[14] = molecular target: T2, Solute carrier organic anion transporter family member 1B1; test: TP_TRANSPORTER: inhibition of E1S uptake (E1S: 0.004 uM, CCK-8: 100 uM) in Xenopus laevis oocytes; assay type: functional, cell-based; design: scale not given: the % may be the effect or the level left; details: oocyte; how it was run: as §1
[15] = molecular target: T1, Solute carrier organic anion transporter family member 1B1 (OATP1B1); test: TP_TRANSPORTER: inhibition of E1S uptake (E1S: 0.004 uM, BSP: 50 uM) in Xenopus laevis oocytes; assay type: functional, cell-based, Oocyte; design: scale not given: the % may be the effect or the level left; details: probe E1S (0.004 uM), read-out: Activity; how it was run: as §1

Question: `CC(C)C[C@@H](NC(=O)[C@H](Cc1ccccc1)NC(=O)CNC(=O)[C@@H](C)N)C(=O)O` was tested. Which activity at 1000 µM [1] did it give?
Answer: 62.5%

Question: `CC1(C)SSC(C)(C)[C@@H](NC(=O)[C@@H](N)Cc2ccc(O)cc2)C(=O)NCC(=O)N[C@@H](Cc2ccccc2)C(=O)N[C@H]1C(=O)O` was tested. Which Activity [2] did it give?
Answer: substrate [+]

Question: Which activity at 5000 µM [3] does the source give for `C[C@H](N)C(=O)N[C@@H](C)C(=O)N[C@@H](C)C(=O)N[C@@H](C)C(=O)N[C@@H](C)C(=O)O` here?
Answer: 86.3%

Question: How did the Activity [4] turn out when `C[C@H](N)C(=O)N[C@@H](C)C(=O)N[C@@H](C)C(=O)N[C@@H](C)C(=O)O` (H-AAAA-OH) was run?
Answer: is not an inhibitor [-]

Question: Which Activity [5] does the source give for `NCC(=O)NCC(=O)NCC(=O)NCC(=O)O` (H-GGGG-OH) here?
Answer: is not an inhibitor [-]

Question: How did the activity at 1000 µM [6] turn out when `N[C@@H](Cc1ccc(O)cc1)C(=O)NCC(=O)NCC(=O)O` (H-Tyr-Gly-Gly-OH) was run?
Answer: 77.2%

Question: How did the Activity [7] turn out when `C[C@@H](NC(=O)[C@@H](N)Cc1ccc(O)cc1)C(=O)NCC(=O)O` (H-Tyr-[dA]-Gly-OH) was run?
Answer: is not an inhibitor [-]

Question: Which Activity [8] does the source give for `Nc1ccc(C(=O)NCC(=O)O)cc1` [AMINOHIPPURIC ACID] here?
Answer: is not an inhibitor [-]

Question: With `C[N+](C)(C)CC(O)CC(=O)[O-]` (stereo unspecified) [CARNITINE] as the compound, how does the Activity [9] read?
Answer: is not an inhibitor [-]

Question: Which activity at 1000 µM [10] does the source give for `CC(C)C[C@@H](NC(=O)[C@H](Cc1ccccc1)NC(=O)CNC(=O)[C@@H](C)NC(=O)[C@@H](N)Cc1ccc(O)cc1)C(=O)O` [DADLE] here?
Answer: 35.4%

Question: Which activity at 1000 µM [11] does the source give for `CC(C)C[C@H](NC(=O)[C@H](Cc1ccccc1)NC(=O)CNC(=O)CNC(=O)[C@@H](N)Cc1ccc(O)cc1)C(=O)O` [ENKEPHALIN] here?
Answer: 26.8%

Question: With `C[C@]12CC[C@@H]3c4ccc(OS(=O)(=O)O)cc4CC[C@H]3[C@@H]1CCC2=O` [ESTRONE SULFURIC ACID] as the compound, how does the Activity [12] read?
Answer: 50%

Question: With `C=C[C@H]1C[N@@]2CC[C@H]1C[C@@H]2[C@@H](O)c1ccnc2ccc(OC)cc12` [QUINIDINE] as the compound, how does the activity at 500 µM [13] read?
Answer: 81%

Question: With `CSCC[C@H](NC(=O)[C@H](Cc1ccc(OS(=O)(=O)O)cc1)NC(=O)[C@@H](N)CC(=O)O)C(=O)NCC(=O)N[C@@H](Cc1c[nH]c2ccccc12)C(=O)N[C@@H](CCSC)C(=O)N[C@@H](CC(=O)O)C(=O)N[C@@H](Cc1ccccc1)C(N)=O` [SINCALIDE] as the compound, how does the Activity [14] read?
Answer: 9.1%

Question: What does the source list for `O=C1OC(c2ccc(O)c(S(=O)(=O)O)c2)(c2ccc(O)c(S(=O)(=O)O)c2)c2c(Br)c(Br)c(Br)c(Br)c21` [SULFOBROMOPHTHALEIN SODIUM]?
Answer: Activity [12]: 25%; activity at 50 µM [15]: 8%
